# Calls of active or inactive are those of the source. The rule behind the calls is not given here.
# Experiments:
# [1] = target: mTORC1 (Homo sapiens, UniProt P42345); assay: Inhibition of mTORC1 in human A2058 cells assessed as reduction in ribosomal protein S6 phosphorylation at Ser235/236 residues incubated for 1 hr by Western blot analysis; type: cell-based
# [2] = target: mTORC2 (Homo sapiens, UniProt P42345); assay: Inhibition of mTORC2 in human A2058 cells assessed as reduction in PKB phosphorylation at S473 residue incubated for 1 hr by Western blot analysis; type: cell-based
# [3] = target: T1, Serine/threonine-protein kinase mTOR (Homo sapiens, UniProt P42345); assay: Displacement of alexa fluor 647-labeled kinase tracer 314 from recombinant human N-terminal GST-fused mTOR (1360 to 2549 residues) expressed in baculovirus expression system by TR-FRET assay
# [4] = target: Phosphatidylinositol 4,5-bisphosphate 3-kinase catalytic subunit alpha isoform (Homo sapiens, UniProt P42336); assay: Displacement of alexa fluor 647-labeled kinase tracer 314 from recombinant N-terminal His6-tagged p110alpha (unknown origin) by TR-FRET assay
# [5] = Cmax in C57BL/6J mouse brain at 10 mg/kg, po after 30 mins by UHPLC-MS analysis; type: ADME, organism-based; set-up: route oral, dose 10 mg/kg, time 30 min
# Outline: (§1)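 Male C57BL/6J mice, single oral dose 10 mg/kg. Compound extracted from plasma, brain and thigh muscle at set time points over 8 h and quantified by LC–MS. n = 3, mean per time point.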
# [6] = AUC (0 to 8 hrs) in C57BL/6J mouse brain at 10 mg/kg, po by UHPLC-MS analysis; type: ADME, organism-based; set-up: time < 8 hr, route oral, dose 10 mg/kg; settings: in vivo; outline: as §1
# [7] = tested on: OVCAR-3; assay: Antitumor activity against human OVCAR-3 cells xenografted in BALB/c nude mouse assessed as tumor growth inhibition at 6.3 mg/kg, po qd administered for 28 days starting from day 17 post inoculation and measured on day 45; type: functional, organism-based; settings: time 28.0 day
# Outline: (§2)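 BALB/c nude mice inoculated subcutaneously with 5 × 10^6 OVCAR-3 cells on day 0. From day 17, dosed orally once daily for 28 days; controls received vehicle QD. Tumor size tracked over time, tumor weight taken at day 45, body weight recorded at set time points. n = 8, mean ± SEM; two-way ANOVA with Bonferroni or Dunnett's correction.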
# [8] = Half life in mouse cryopreserved hepatocytes at 2.5 uM measured up to 90 mins by LC-MS/MS analysis; type: ADME, cell-based, Hepatocyte; settings: 1.5 h
# Outline: (§3)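 Cultured rat, mouse, dog and human hepatocytes were incubated with compound. Clearance and half-life were measured. Each experiment was run with n = 3.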
# [9] = target: Cytochrome P450 2D6 (Homo sapiens, UniProt P10635); assay: Inhibition of CYP2D6 (unknown origin) by fluorescence assay; type: ADME
# [10] = Half life in C57BL/6J mouse thigh muscle at 10 mg/kg, po by UHPLC-MS analysis; type: ADME, organism-based; outline: as §1
# [11] = tested on: Mus musculus; assay: Increase in glucose level in C57BL/6J mouse plasma at 10 mg/kg, po measured after 2 hrs by UV/Vis spectrometry analysis; type: functional, organism-based
# Outline: (§4)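 Male C57BL/6J mice given a single oral 10 mg/kg dose. Plasma glucose and insulin levels followed over time after dosing. Mean ± SEM.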
# [12] = Half life in C57BL/6J mouse brain at 10 mg/kg, po by UHPLC-MS analysis; type: ADME, organism-based; outline: as §1
# [13] = Toxicity in po dosed Beagle dog assessed as NOAEL administered via gavage for 14 consecutive days; type: organism-based, Canis lupus familiaris; settings: in vivo, time 14 day
# Outline: (§5)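 14-day pilot toxicokinetic study in Wistar rats (males and females assessed separately) and beagle dogs. NOAEL was set in mg/kg/day.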
# [14] = Thermodynamic solubility of the compound in buffer at pH 1.2 incubated for 24 hrs under agitation condition by shake flask method; type: physicochemical; settings: read-out: Therm_solubility
# [15] = Clearance in mouse cryopreserved hepatocytes assessed per 10^6 cells at 2.5 uM measured up to 90 mins by LC-MS/MS analysis; type: ADME, cell-based, Hepatocyte; settings: 1.5 h; outline: as §3
# [16] = tested on: OVCAR-3; assay: Antitumor activity against human OVCAR-3 cells xenografted in BALB/c nude mouse assessed as effect on tumor size at 6.3 mg/kg, po qd administered for 28 days starting from day 17 post inoculation and measured on day 45 (reference value: 1031 mm3); settings: time 28 day
# [17] = Toxicity in BALB/c nude mouse xenografted with human OVCAR3 cells assessed as effect on body weight at 6.3 mg/kg, po qd administered for 28 days starting from day 17 post inoculation; type: organism-based; settings: in vivo, 672 h, time 28 day; outline: as §2
# [18] = AUC (0 to 8 hrs) in C57BL/6J mouse thigh muscle at 10 mg/kg, po by UHPLC-MS analysis; type: ADME, organism-based; set-up: time < 8 hr, route oral, dose 10 mg/kg; settings: in vivo; outline: as §1
# [19] = Permeability of the compound in PBS at pH 7.4 incubated for 2 hrs under shaking condition by PAMPA; type: ADME; settings: pH 7.4, 2 h
# [20] = target: T2, Cytochrome P450 1A2 (Homo sapiens, UniProt P05177); assay: Inhibition of CYP1A2 (unknown origin) by fluorescence assay; type: ADME
# T2 sequence (P05177 whole entry): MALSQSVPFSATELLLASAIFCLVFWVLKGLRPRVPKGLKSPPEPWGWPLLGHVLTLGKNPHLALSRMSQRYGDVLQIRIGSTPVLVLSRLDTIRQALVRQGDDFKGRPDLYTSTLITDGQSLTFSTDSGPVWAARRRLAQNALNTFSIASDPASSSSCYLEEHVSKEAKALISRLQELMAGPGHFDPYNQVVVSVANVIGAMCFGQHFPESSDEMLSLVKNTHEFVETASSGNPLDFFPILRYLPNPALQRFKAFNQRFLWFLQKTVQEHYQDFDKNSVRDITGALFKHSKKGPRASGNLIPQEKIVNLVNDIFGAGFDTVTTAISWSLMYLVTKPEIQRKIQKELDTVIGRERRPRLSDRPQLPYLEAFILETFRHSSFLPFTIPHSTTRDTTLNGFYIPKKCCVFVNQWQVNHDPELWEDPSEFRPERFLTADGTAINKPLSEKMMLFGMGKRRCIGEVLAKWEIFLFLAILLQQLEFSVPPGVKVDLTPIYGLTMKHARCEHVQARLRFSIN
# [21] = Half life in rat cryopreserved hepatocytes at 2.5 uM measured up to 90 mins by LC-MS/MS analysis; type: ADME, cell-based, Hepatocyte; settings: 1.5 h; outline: as §3
# [22] = Half life in C57BL/6J mouse plasma at 10 mg/kg, po by UHPLC-MS analysis; type: ADME, organism-based; outline: as §1
# [23] = Toxicity in BALB/c nude mouse xenografted with human OVCAR3 cells assessed as maximum tolerated dose; settings: in vivo
# [24] = Half life in dog cryopreserved hepatocytes at 2.5 uM measured up to 90 mins by LC-MS/MS analysis; type: ADME, cell-based, Canis lupus familiaris, Hepatocyte; settings: 1.5 h; outline: as §3
# [25] = Toxicity in po dosed Wistar female rat assessed as NOAEL administered via gavage for 14 consecutive days; type: organism-based; settings: in vivo, time 14 day; outline: as §5
# [26] = Clearance in dog cryopreserved hepatocytes assessed per 10^6 cells at 2.5 uM measured up to 90 mins by LC-MS/MS analysis; type: ADME, cell-based, Canis lupus familiaris, Hepatocyte; settings: 1.5 h; outline: as §3
# [27] = Clearance in human cryopreserved hepatocytes assessed per 10^6 cells at 2.5 uM measured up to 90 mins by LC-MS/MS analysis; type: ADME, cell-based, Hepatocyte; settings: 1.5 h; outline: as §3
# [28] = tested on: Mus musculus; assay: Increase in insulin level in C57BL/6J mouse plasma at 10 mg/kg, po measured after 2 hrs by UV/Vis spectrometry analysis; type: functional, organism-based; outline: as §4
# [29] = Clearance in rat cryopreserved hepatocytes assessed per 10^6 cells at 2.5 uM measured up to 90 mins by LC-MS/MS analysis; type: ADME, cell-based, Hepatocyte; settings: 1.5 h; outline: as §3
# [30] = target: T1, Serine/threonine-protein kinase mTOR; assay: Displacement of alexa fluor 647-labeled kinase tracer 314 from recombinant human N-terminal GST-fused mTOR (1360 to 2549 residues) expressed in baculovirus expression system by TR-FRET assay relative to parent compound
# [31] = Half life in human cryopreserved hepatocytes at 2.5 uM measured up to 90 mins by LC-MS/MS analysis; type: ADME, cell-based, Hepatocyte; settings: 1.5 h; outline: as §3
# [32] = Ratio of drug level in brain to plasma in C57BL/6J mouse at 10 mg/kg, po by UHPLC-MS analysis; type: ADME, organism-based; settings: brain and plasma, read-out: BPR
# Outline: (§6)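 Male C57BL/6J mice given a single oral 10 mg/kg dose. Plasma, brain and thigh muscle sampled at set times up to 8 h. Compound extracted from each tissue and quantified by LC–MS. n = 3, mean per time point.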
# [33] = Tmax in C57BL/6J mouse thigh muscle at 10 mg/kg, po by UHPLC-MS analysis; type: ADME, organism-based; outline: as §1
# [34] = Tmax in C57BL/6J mouse brain at 10 mg/kg, po by UHPLC-MS analysis; type: ADME, organism-based; outline: as §1
# [35] = Cmax in C57BL/6J mouse plasma at 10 mg/kg, po after 1 hr by UHPLC-MS analysis; type: ADME, organism-based; set-up: route oral, dose 10 mg/kg, time 1 hrs; settings: in vivo; outline: as §1
# [36] = Cmax in C57BL/6J mouse thigh muscle at 10 mg/kg, po after 30 mins by UHPLC-MS analysis; type: ADME, organism-based; set-up: route oral, time 30 min, dose 10 mg/kg; outline: as §1
# [37] = Tmax in C57BL/6J mouse plasma at 10 mg/kg, po by UHPLC-MS analysis; type: ADME, organism-based; outline: as §1
# [38] = Clearance in C57BL/6J mouse plasma at 10 mg/kg, po by UHPLC-MS analysis; type: ADME, organism-based; outline: as §6
# [39] = Thermodynamic solubility of the compound in buffer at pH 1.2 to 6.8 incubated for 24 hrs under agitation condition by shake flask method; type: physicochemical; settings: read-out: Therm_solubility
# [40] = target: Cytochrome P450 2C19 (Homo sapiens, UniProt P33261); assay: Inhibition of CYP2C19 (unknown origin) by fluorescence assay; type: ADME
# [41] = AUC (0 to 8 hrs) in C57BL/6J mouse plasma at 10 mg/kg, po by UHPLC-MS analysis; type: ADME, organism-based; set-up: time < 8 hr, route oral, dose 10 mg/kg; settings: in vivo; outline: as §1
# [42] = target: Cytochrome P450 3A4 (Homo sapiens, UniProt P08684); assay: Inhibition of CYP3A4 (unknown origin) by fluorescence assay; type: ADME
# [43] = Toxicity in po dosed Wistar male rat assessed as NOAEL administered via gavage for 14 consecutive days; type: organism-based; settings: in vivo, time 14 day; outline: as §5
# Chain of Phosphatidylinositol 4,5-bisphosphate 3-kinase catalytic subunit alpha isoform (P42336 whole entry, canonical isoform): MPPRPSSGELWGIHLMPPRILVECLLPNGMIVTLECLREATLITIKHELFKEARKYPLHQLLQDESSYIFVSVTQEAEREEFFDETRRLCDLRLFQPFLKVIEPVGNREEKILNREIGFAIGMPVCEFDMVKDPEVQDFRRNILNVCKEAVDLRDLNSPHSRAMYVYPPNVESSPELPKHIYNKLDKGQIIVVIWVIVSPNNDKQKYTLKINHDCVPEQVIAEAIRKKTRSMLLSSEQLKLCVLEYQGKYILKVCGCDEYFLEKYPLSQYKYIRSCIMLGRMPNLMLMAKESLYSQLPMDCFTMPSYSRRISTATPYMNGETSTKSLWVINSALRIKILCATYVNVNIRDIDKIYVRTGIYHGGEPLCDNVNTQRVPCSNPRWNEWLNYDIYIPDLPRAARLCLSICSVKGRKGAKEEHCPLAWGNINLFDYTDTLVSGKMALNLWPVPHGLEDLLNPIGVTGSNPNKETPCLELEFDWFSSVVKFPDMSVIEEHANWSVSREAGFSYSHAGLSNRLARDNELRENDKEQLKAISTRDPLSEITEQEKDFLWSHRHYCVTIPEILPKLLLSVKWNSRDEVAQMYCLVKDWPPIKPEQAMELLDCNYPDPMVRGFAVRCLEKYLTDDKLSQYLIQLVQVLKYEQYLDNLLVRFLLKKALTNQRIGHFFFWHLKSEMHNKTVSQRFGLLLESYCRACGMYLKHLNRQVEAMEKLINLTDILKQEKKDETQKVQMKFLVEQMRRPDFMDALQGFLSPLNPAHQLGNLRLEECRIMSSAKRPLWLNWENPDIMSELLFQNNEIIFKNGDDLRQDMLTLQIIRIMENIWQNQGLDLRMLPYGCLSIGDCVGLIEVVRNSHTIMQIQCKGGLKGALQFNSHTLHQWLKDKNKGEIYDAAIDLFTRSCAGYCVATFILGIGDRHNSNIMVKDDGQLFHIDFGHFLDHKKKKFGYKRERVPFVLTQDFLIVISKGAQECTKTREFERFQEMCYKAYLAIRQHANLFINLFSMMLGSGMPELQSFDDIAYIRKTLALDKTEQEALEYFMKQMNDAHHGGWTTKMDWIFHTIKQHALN
# Chain of Cytochrome P450 2D6 (P10635 whole entry): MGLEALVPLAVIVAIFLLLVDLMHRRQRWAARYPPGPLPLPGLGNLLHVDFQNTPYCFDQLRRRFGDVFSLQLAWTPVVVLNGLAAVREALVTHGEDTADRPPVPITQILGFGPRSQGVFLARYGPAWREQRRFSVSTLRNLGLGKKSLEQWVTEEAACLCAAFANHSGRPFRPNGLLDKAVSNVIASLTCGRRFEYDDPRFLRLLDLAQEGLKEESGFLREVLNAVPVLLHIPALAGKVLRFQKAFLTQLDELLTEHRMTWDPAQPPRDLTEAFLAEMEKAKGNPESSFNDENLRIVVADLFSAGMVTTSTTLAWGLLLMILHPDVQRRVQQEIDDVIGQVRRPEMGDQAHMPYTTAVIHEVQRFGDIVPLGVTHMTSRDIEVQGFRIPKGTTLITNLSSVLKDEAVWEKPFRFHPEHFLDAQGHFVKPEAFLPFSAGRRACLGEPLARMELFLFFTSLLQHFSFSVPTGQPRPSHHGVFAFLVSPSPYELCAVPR
# Chain of Cytochrome P450 3A4 (P08684 whole entry): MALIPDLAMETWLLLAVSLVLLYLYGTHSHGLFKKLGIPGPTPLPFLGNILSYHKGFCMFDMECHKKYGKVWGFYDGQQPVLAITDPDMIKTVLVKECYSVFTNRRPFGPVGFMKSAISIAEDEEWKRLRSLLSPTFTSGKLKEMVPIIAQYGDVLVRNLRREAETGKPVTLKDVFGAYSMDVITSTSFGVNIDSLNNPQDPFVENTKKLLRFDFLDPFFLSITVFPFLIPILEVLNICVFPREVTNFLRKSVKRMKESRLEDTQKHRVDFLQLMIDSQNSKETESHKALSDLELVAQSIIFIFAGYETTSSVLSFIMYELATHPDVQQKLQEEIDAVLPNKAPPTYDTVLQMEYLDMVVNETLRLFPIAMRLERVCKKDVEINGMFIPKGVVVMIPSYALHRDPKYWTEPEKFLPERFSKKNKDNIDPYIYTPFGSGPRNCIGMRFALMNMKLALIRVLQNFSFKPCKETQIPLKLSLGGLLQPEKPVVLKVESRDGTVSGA
# Chain of Cytochrome P450 2C19 (P33261 whole entry): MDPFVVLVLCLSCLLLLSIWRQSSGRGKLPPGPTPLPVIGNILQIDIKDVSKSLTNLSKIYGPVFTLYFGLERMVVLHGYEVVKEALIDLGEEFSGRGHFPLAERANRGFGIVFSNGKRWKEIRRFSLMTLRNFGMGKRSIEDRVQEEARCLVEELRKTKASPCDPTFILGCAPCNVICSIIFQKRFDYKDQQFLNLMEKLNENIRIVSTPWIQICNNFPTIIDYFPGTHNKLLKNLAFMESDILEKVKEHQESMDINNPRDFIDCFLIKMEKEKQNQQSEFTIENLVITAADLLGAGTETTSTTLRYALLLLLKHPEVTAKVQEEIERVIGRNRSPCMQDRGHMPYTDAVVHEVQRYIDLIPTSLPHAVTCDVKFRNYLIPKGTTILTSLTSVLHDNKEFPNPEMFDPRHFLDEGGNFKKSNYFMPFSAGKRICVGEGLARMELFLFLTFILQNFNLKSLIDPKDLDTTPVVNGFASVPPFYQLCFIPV
compound,measurement,setting,value
Nc1ncc(-c2nc(N3CCOCC3)nc(N3C[C@H]4CC[C@@H](C3)O4)n2)c(C(F)F)n1,IC50,[1],139 nM
same,IC50,[2],84 nM
same,Ki,[3],29 nM
same,Ki,[4],4.4 nM
Nc1ncc(-c2nc(N3CCOCC3)nc(N3[C@@H]4CC[C@H]3COC4)n2)c(C(F)F)n1,IC50,[1],91 nM
same,IC50,[2],73 nM
same,Ki,[3],14 nM
same,Ki,[4],3.4 nM
C[C@@H]1COCCN1c1nc(-c2cnc(N)nc2C(F)F)nc(N2CCOCC2)n1,IC50,[1],116 nM
same,IC50,[2],64 nM
same,Ki,[3],21 nM
same,Ki,[4],2.7 nM
Nc1ncc(-c2nc(N3CCOCC3)nc(N3CCOCC3)n2)c(C(F)F)n1,IC50,[1],61 nM
same,Cmax,[5],1020 ng/mL
same,AUC,[6],2757 ng·h/mL
same,growth inhibition (GI),[7],Active
same,t1/2,[8],3.208 h
same,IC50,[9],> 100000 nM
same,half-life,[10],1.6 h
same,Activity,[11],Active
same,half-life,[12],1.6 h
same,NOAEL at 336 h,[13],10 mg/kg
same,solubility thermodynamic at 24 h,[14],13.6 µg/mL
same,IC50,[2],17 nM
same,CLH,[15],7 µL/min
same,Activity,[16],397 mm3
same,Activity,[17],Non-Toxic
same,Ki,[3],33 nM
same,AUC,[18],4526 ng·h/mL
same,permeability,[19],8.196 ×10⁻⁶ cm/s
same,IC50,[20],> 100000 nM
same,t1/2,[21],8.67 h
same,half-life,[22],1.7 h
same,MTD,[23],6.3 mg/kg
same,t1/2,[24],3.528 h
same,NOAEL at 336 h,[25],2.4 mg/kg
same,CLH,[26],6.7 µL/min
same,CLH,[27],4 µL/min
same,Activity,[28],Active
same,CLH,[29],1.5 µL/min
same,Ratio Ki,[30],2
same,t1/2,[31],5.775 h
same,Kp,[32],0.3
same,Tmax,[33],0.5 h
same,Tmax,[34],0.5 h
same,Cmax,[35],3282 ng/mL
same,Cmax,[36],1810 ng/mL
same,Tmax,[37],1 h
same,CL/F,[38],15.6 mL/min/kg
same,solubility thermodynamic at 24 h,[39],> 1 µg/mL
same,IC50,[40],> 100000 nM
same,AUC,[41],10315 ng·h/mL
same,IC50,[42],> 100000 nM
same,NOAEL at 336 h,[43],3.6 mg/kg
